From ChEMBL document CHEMBL4145615, “Indolyl Azaspiroketal Mannich Bases Are Potent Antimycobacterial Agents with Selective Membrane Permeabilizing Effects and in Vivo Activity” (J Med Chem, 2018)
In brackets after ≈: the same amount, converted by molar mass.

What was measured:
[1] = Hemolytic activity against human RBC after 1 hr; assay type: ADME, cell-based, Erythrocyte; settings: red blood cells (erythrocytes)
In short: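 Human red blood cells were exposed to the test compound at a range of concentrations in phosphate-buffered saline for 1 h at 37°C. Hemolysis was referenced to 2% Triton X-100, taken as 100% hemolysis. The value reported is the concentration that lyses 50% of RBCs.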

Vero C1008 = assay: Cytotoxicity against African green monkey Vero E6 cells assessed as cell growth inhibition after 48 hrs by celltitre 96 aqueous one-based assay; settings: Chlorocebus sabaeus, Vero C1008, 48 h
[2] = Selectivity index, ratio of IC50 for African green monkey Vero E6 cells to MIC50 for Mycobacterium bovis BCG ATCC 35734; assay type: toxicity, Vero C1008; settings: read-out: Selectivity Index
[3] = test system: Mycobacterium tuberculosis; assay: Antimycobacterial activity against Mycobacterium tuberculosis H37Rv ATCC 27294 after 7 days by broth dilution method; assay type: functional; settings: H37Rv ATCC 27294, 168 h
[4] = Drug uptake in lungs of CD1 mouse at 25 mg/kg, po administered as single dose measured at 5 hrs post dose by LC/MS-MS analysis; assay type: ADME, organism-based; settings: lung, read-out: Drug uptake
In short: (§1)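 Uninfected CD-1 mice (n=2 per compound), single oral dose 25 mg/kg as a solution in 5% DMA/65% PEG300/30% D5W. Blood taken at 30 min, 1, 3, 5 h and plasma separated by centrifugation. Lungs taken at 5 h and homogenized in ~5 volumes PBS. Levels measured by LC/MS-MS after acetonitrile/methanol protein precipitation with verapamil internal standard. AUC and Cmax calculated from mean concentrations.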

Mus musculus [5] = assay: AUC in CD1 mouse at 25 mg/kg, po administered as single dose by LC/MS-MS analysis; assay type: ADME, organism-based; settings: in vivo; in short: as §1
[6] = test system: Mycobacterium tuberculosis; assay: Bactericidal activity against Mycobacterium tuberculosis H37Rv ATCC 27294 after 5 days; assay type: functional; settings: H37Rv ATCC 27294, 120 h, read-out: MBC99.9
Mus musculus [7] = assay: Toxicity in CD1 mouse at 25 mg/kg, po administered as single dose by LC/MS-MS analysis; assay type: organism-based; settings: in vivo
In short: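 Uninfected CD-1 mice (n=2 per compound) received a single oral 25 mg/kg dose as a solution in 5% DMA/65% PEG300/30% D5W. Tail-bleed blood was taken at 30 min, 1, 3 and 5 h and spun to plasma. Lungs were taken at 5 h and homogenized in about 5 volumes of PBS. Samples were acetonitrile/methanol-precipitated with verapamil internal standard and quantified by LC-MS/MS against standard curves in drug-free CD1 plasma.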

[8] = test system: Mycobacterium tuberculosis; assay: Bactericidal activity against Mycobacterium tuberculosis H37Rv ATCC 27294 assessed as 1000 fold reduction in CFU after 7 days; assay type: functional; settings: H37Rv ATCC 27294, 168 h, read-out: MBC99.9
In short: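 BCG ran 5 days at 37°C, 110 rpm; H37Rv ran 7 days at 37°C, 80 rpm. CFU counted on 7H10 agar. MBC99.9 is the 1000-fold CFU reduction versus inoculum at time zero. Average of 2 or more determinations.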

[9] = Cmax in CD1 mouse at 25 mg/kg, po administered as single dose by LC/MS-MS analysis; assay type: ADME, organism-based; design: dose 25 mg/kg, route oral; settings: in vivo; in short: as §1
[10] = Plasma concentration in CD1 mouse at 25 mg/kg, po administered as single dose measured at 5 hrs post dose by LC/MS-MS analysis; assay type: ADME, organism-based; in short: as §1
[11] = test system: Mycobacterium tuberculosis; assay: Loebicidal activity against nutrient-starved nongrowing Mycobacterium tuberculosis H37Rv ATCC 27294 assessed as 1000 fold reduction in CFU after 7 days; assay type: functional
In short: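 Mtb H37Rv nutrient-starved, non-growing bacilli prepared from a roller-bottle culture. 1 mL at OD600 = 0.05 exposed to a range of concentrations for 7 days at 37°C, 80 rpm. CFU counted on 7H10 agar. LCC99.9 is the 1000-fold reduction versus drug-free inoculum at time zero.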

[12] = Half life in rat liver microsomes at 1 uM preincubated for 5 mins followed by NADPH addition measure up to 45 mins by LC-MS analysis; assay type: ADME, microsome; settings: 0.75 h
In short: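 Male rat liver microsomes, incubated 45 min at 37°C. Half-life reported as mean ± SD.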

[13] = Ratio of drug level in CD1 mouse lung to plasma at 25 mg/kg, po administered as single dose measured at 5 hrs post dose by LC/MS-MS analysis; assay type: ADME, organism-based
In short: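 Blood taken at 30 min, 1, 3, 5 h and plasma separated by centrifugation. Lungs taken at 5 h and homogenized in ~5 volumes PBS. Levels measured by LC/MS-MS after acetonitrile/methanol protein precipitation with verapamil internal standard. AUC and Cmax calculated from mean concentrations.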

[14] = Drug uptake in lung of Mycobacterium tuberculosis H37Rv infected BALB/c mouse at 100 mg/kg administered 6 days per week for 4 weeks via oral gavage; assay type: ADME, organism-based; settings: in vivo, read-out: Drug uptake
Mus musculus [15] = assay: Acute toxicity in BALB/c mouse at 100 mg/kg administered via oral gavage for 3 days measured over 7 days; assay type: organism-based; settings: in vivo, 168 h
In short: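 BALB/c mice, 3 per group, oral gavage at 100 mg/kg in 200 μL of equal volumes PEG400 and 5% glucose. Dosed on three consecutive days, then monitored 7 days. Euthanized by CO2 and examined for gross pathological changes.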

Structure (SMILES) | HC50 at 1 h [1] [µM] | IC50 (Vero C1008) [µM] | also measured
COc1ccc2c(CN3CCC4(CC3)OCCCO4)cn(CCCOc3ccccc3)c2c1 | > 300 | – | –
CCCCCCCCn1cc(CN2CC(c3ccccc3)C2)c2ccc(OC)cc21 | > 300 | 44 | –
CCCCCCCCn1cc(CN2[C@H]3CCC[C@@H]2CCC3)c2ccc(OC)cc21 | 109 | 31 | selectivity ratio [2]: 8
CCCCCCCCn1cc(CNCC2CC3CC3C2)c2ccc(OC)cc21 (configuration not stated) | 33 | 10 | –
CCCCCCCCn1cc(CN2CCOC3(CCCOC3)C2)c2ccc(OC)cc21 (configuration not stated) | > 300 | > 500 | selectivity ratio [2]: > 278
CCCCCCCCn1ccc2ccc(OCCCN3CCCCCC3)cc21 | – | 33 | –
CCCCCCCCn1cc(CN2CCC3(CCO3)CC2)c2ccc(OC)cc21 | 88 | 31 | selectivity ratio [2]: 16
CCCCCCCCn1cc(CN2CCC3(CC2)OCCO3)c2ccc(C#N)cc21 | > 300 | 59 | –
CCCCCCCCn1cc(CN2CCC3(CCN(Cc4ccccc4)CC3)CC2)c2ccc(OC)cc21 | 69 | 14 | –
CCCCCCCCn1cc(CN2CCC3(CC2)OCCCO3)c2cccc([N+](=O)[O-])c21 | > 300 | 49 | –
COc1ccc2c(CN3CCCCC3)cn(CCCc3ccccc3)c2c1 | – | 43 | –
CCCCCCCCn1cc(CN2CCC3(CC2)OC[C@@H](C)O3)c2ccc(OC)cc21 | 75 | 37 | –
COc1ccc2c(CN3CCC4(CC3)OCCCO4)cn(CCCOCc3ccccc3)c2c1 | – | 54 | –
CCCCCCCCn1cc(CN2CCCCC2)c2ccc([N+](=O)[O-])cc21 | – | 23 | –
CCCCCCCCn1cc(CN2CCC3(CC2)OCCO3)c2ccc([N+](=O)[O-])cc21 | > 300 | 62 | –
CCCCCCCCn1cc(CN2CCC3(CC2)OCCCO3)c2ccc([N+](=O)[O-])cc21 | > 300 | 28 | –
COc1ccc2c(CN3CCC4(CC3)OCCCO4)cn(CCCOc3ccc(C)c(C)c3)c2c1 | > 300 | – | –
CCCCCCCCn1cc(CN2CCC3(CC2)OC[C@H](C)O3)c2ccc(OC)cc21 | 51 | 34 | –
CCCCCCCCn1cc(CNCC2CCC3(CCCC3)O2)c2ccc(OC)cc21 (configuration not stated) | – | 21 | selectivity ratio [2]: 12
CCCCCCCCn1cc(CN2CCC3(CC2)OCCS3)c2ccc(OC)cc21 | > 300 | 64 | MIC50 [3]: 0.6 µM (≈ 0.258 µg/mL); MIC90 [3]: 0.95 µM (≈ 0.409 µg/mL); ΔTm (Lipid bilayer): 4 °C
COc1ccc2c(CN3CCC4(CC3)OCCCO4)cn(CCCOc3ccc(F)cc3)c2c1 | > 300 | – | –
CCCCCCCCn1cc(CN2CCC3(CC2)OCCCO3)c2ccc(OCc3ccccc3)cc21 | > 300 | 27 | –
CCCCCCCCn1cc(CN2CCC3(CC2)OCCCO3)c2ccc(OC(C)C)cc21 | 29 | 20 | –
CCCCCCCCn1cc(CN2CCC3(CC2)SCCS3)c2ccc(OC)cc21 | > 300 | > 200 | selectivity ratio [2]: > 400; MIC50 [3]: 0.7 µM (≈ 0.313 µg/mL); MIC90 [3]: 1.1 µM (≈ 0.491 µg/mL); ΔTm (Lipid bilayer): 4 °C
CCCCCCCCn1cc(CN2CCC3(CC2)OCCO3)c2ccc(OC(C)C)cc21 | 56 | 41 | –

Structure (SMILES) | HC50 at 1 h [1] [µM] | IC50 (Vero C1008) [µM] | also measured
CCCCCCCCn1cc(CNCC2CCC3CC3C2)c2ccc(OC)cc21 (configuration not stated) | – | 20 | selectivity ratio [2]: 13
COc1ccc2c(CN3CCC4(CC3)OCCCO4)cn(CCCOc3ccc(C)cc3)c2c1 | > 300 | – | –
CCCCCCCCn1cc(CN2CCC3(CC2)OCCCO3)c2ccc(C#N)cc21 | > 300 | 22 | –
CCCCCCCCn1cc(CN2CCC3(CCc4ccccc43)CC2)c2ccc(OC)cc21 | > 300 | 31 | selectivity ratio [2]: 31
CCCCCCCCn1cc(CN2CCCC3(CC2)OCCS3)c2ccc(OC)cc21 (configuration not stated) | > 300 | 35 | –
COc1ccc2c(CN3CCC4(CC3)OCCCO4)cn(CCCCc3ccccc3)c2c1 | > 300 | 21 | –
CCCCCCCCn1cc(CN2CCC3(CC2)OC(C)C(C)O3)c2ccc(OC)cc21 (configuration not stated) | 76 | 34 | selectivity ratio [2]: 49
CCCCCCCCn1cc(CN2CCC3(CC2)SCCCS3)c2ccc(OC)cc21 | > 300 | 152 | MIC50 [3]: 0.5 µM (≈ 0.23 µg/mL); MIC90 [3]: 0.78 µM (≈ 0.359 µg/mL)
CCCCCCCCn1cc(CN2CCCC3(CC2)OCCCS3)c2ccc(OC)cc21 (configuration not stated) | 132 | 34 | –
COc1ccc(CCCn2cc(CN3CCC4(CC3)OCCO4)c3ccc(OC)cc32)cc1 | – | 31 | –
CCCCCCCCn1cc(CN2CCC3(CC2)OCCCS3)c2ccc(OC)cc21 | > 300 | 39 | concentration at 5 h [4]: 1600 ng/g; AUC (Mus musculus [5]): 224 ng·h/mL; MBC [6]: 3.2 µM (≈ 1.42 µg/mL); Activity (Mus musculus [7]): Non-Toxic; MBC [8]: 3.2 µM (≈ 1.42 µg/mL); MIC50 [3]: 0.5 µM (≈ 0.222 µg/mL); MIC90 [3]: 0.8 µM (≈ 0.356 µg/mL); ΔTm (Lipid bilayer): 4 °C; Cmax [9]: 60.6 ng/mL; concentration at 5 h [10]: 55.2 ng/mL; LCC99.9 [11]: <18 µM; t1/2 [12]: 32.9 min; Kp at 5 h [13]: 28.9
COc1ccc2c(CN3CCC4(CC3)OCCO4)cn(CCCc3ccccc3)c2c1 | – | 35 | –
CCCCCCCCn1cc(CNC2CCC3(CC2)OCCO3)c2ccc(OC)cc21 | 207 | 22 | –
CCCCCCCCn1ccc2cc(OCCCN3CCCCCC3)ccc21 | – | 34 | ΔTm (Lipid bilayer): 1 °C
CCCCCCCCn1cc(CN2CCCCC2)c2ccc(OC(C)C)cc21 | – | 26 | –
CCCCCCCCn1cc(CN2CCC3(CC2)OCCCO3)c2ccc(OC)cc21 | 64 | 29 | concentration [14]: 3000 nM; AUC (Mus musculus [5]): 282 ng·h/mL; MBC [6]: 3.2 µM (≈ 1.37 µg/mL); Activity (Mus musculus [7]): Non-Toxic; Activity (Mus musculus [15]): Non-Toxic; MBC [8]: 3.2 µM (≈ 1.37 µg/mL); MIC50 [3]: 0.44 µM (≈ 0.189 µg/mL); MIC90 [3]: 0.76 µM (≈ 0.326 µg/mL); ΔTm (Lipid bilayer): 4 °C; Cmax [9]: 64.8 ng/mL; concentration at 5 h [10]: 58.5 ng/mL; LCC99 [11]: 18 µM; t1/2 [12]: 27.7 min
CCCCCCCCn1cc(CN2CCC3(CC2)OCCO3)c2ccc(OCc3ccccc3)cc21 | > 300 | 36 | –
COc1ccc(OCCCn2cc(CN3CCC4(CC3)OCCCO4)c3ccc(OC)cc32)cc1 | > 300 | 46 | –
CCCCCCCCn1cc(CN2CCCCC2)c2ccc(C#N)cc21 | – | 22 | –
CCCCCCCCn1cc(CN2CCC3(C=Cc4ccccc43)CC2)c2ccc(OC)cc21 | > 300 | 44 | selectivity ratio [2]: 44
CCCCCCCCn1cc(CN2CCC3(CC2)OCCO3)c2ccc(OCCC)cc21 | 31 | 29 | –
CCCCCCCCn1cc(CNCC2CC3CCC2C3)c2ccc(OC)cc21 (configuration not stated) | 19 | 10 | –
CCCCCCCCn1cc(CNC2Cc3ccccc3C2)c2ccc(OC)cc21 | – | 24 | selectivity ratio [2]: 6
CCCCCCCCn1cc(CN2CCC3(CC2)OCCCO3)c2ccc(OCCC)cc21 | 27 | 29 | –
